H69AR growth 86K: blocks growth of human H69AR lung tumor cells; H69AR lung tumor viability, ATP luminescence, 72 h; active compounds read low; actives 6% (n = 85,000); viability, % at 10 µM; AID 598;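 active = viability at or below 40%; inactive = viability above 40%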;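 note: multidrug resistant small cell line overexpressing MRP-1 efflux transporter; 100% = mean luminescence of untreated control wells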
Lung fibro prol: blocks proliferation of human lung fibroblasts. AID 719. viability, % at 10 µM. LL 47 human lung fibroblast viability, ATP luminescence; active compounds read low. actives 1.1% (n = 85,000);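 active = viability at or below 50% in the single dose screen; inactive = viability above 50%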;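 note: compound exposure lasted 72 h before the ATP readout; 100% = median luminescence of untreated cell-only wells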
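Signal: luminescent ATP detection, CellTiter-Glo; assay system: LL 47 human lung fibroblasts; input: 1,150 cells/well; incubation: overnight cell rest, 72 h compound treatment at 37 °C; measure: % viability versus median cells-only luminescence; medium: IMEM growth medium with 15% fetal bovine serum; dosing: compound addition at 0.1% DMSO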
HUVEC prolif 384: inhibitors of human endothelial cell proliferation; AID 648; actives 1.1% (n = 86,000); HUVEC proliferation, CellTiter-Glo luminescence, 72 h; active compounds read low; viability, % at 10 µM (by protocol);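 active = viability at or below 30%; inactive = viability above 30%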;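 note: 100% = median luminescence of DMSO-only cell control wells on each plate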
HCT116 bCat-KO: beta-catenin-lacking colon tumor cell growth suppression; HCT116 beta-catenin knockout viability, CellTiter-Glo, 60 h; active compounds read low; viability, % at 10 µM; actives 1.5% (n = 140,000); AID 818;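 active = viability at or under a set limit, the compound median less 4 SD, cut at about 6% in these data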;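 note: 0% = Hyamine 1622 control at 20 µM and 100% = untreated cell control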
PTEN del growth: suppresses growth of cells with PTEN deletion; actives 1.2% (n = 140,000); viability, % at 10 µM; HCT116 PTEN-null viability, CellTiter-Glo, 60 h; active compounds read low;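 active = viability at or below a set limit, 4 SD under the median of all tested compounds, cut at about 3.7% in these data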;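 note: PTEN knockout HCT116 line with beta catenin targeted HCT116 as companion control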
* hit, by the source's call; x = not tested or not shown. The entries come from a sample that favours hits as a whole.

SMILES | H69AR growth 86K | Lung fibro prol | HUVEC prolif 384 | HCT116 bCat-KO | PTEN del growth
Cc1c(Br)cc(C(=O)OC2CCN(C)CC2)c(C)c1C | 3.8* | 91 | 78 | 76 | 83
Cc1ccc2c(c1)CCCN2C(=O)c1ccoc1C | 34* | 103 | 85 | 87 | 86
O=C1c2oc3ccc(Cl)cc3c(=O)c2C(c2cccc(Br)c2)N1CCO (stereo unspecified) | 26* | 103 | 109 | 60 | 61
COc1cc(OC)cc(-c2nnc(Nc3nc4c(F)cccc4s3)o2)c1 | 44 | 72 | 67 | 55 | 66
CCOc1ccccc1C(=O)NC(C)c1ccc2c(c1)OCO2 (stereo unspecified) | 24* | 97 | 65 | 23 | 26
COc1ccc([N+](=O)[O-])cc1C(=O)Nc1ccc(OCC(=O)N2CCOCC2)cc1 | x | x | x | 97 | 95
CC1=NN(C(=O)c2ccc(Cn3ccc([N+](=O)[O-])n3)cc2)C(O)(C(F)(F)F)C1 (stereo unspecified) | x | x | x | 89 | 90
Cc1[nH]n(-c2ccc([N+](=O)[O-])cc2)c(=O)c1C=NCCc1c(C)[nH]c2ccccc12 | x | x | x | 61 | 60
O=C(N/N=C/c1cccc([N+](=O)[O-])c1)C1CC1c1ccccc1 (stereo unspecified) | x | x | x | 85 | 80
COc1ccc(-c2coc3c(CN4CCCCC4)c(O)c(CN4CCCCC4)c(O)c3c2=O)cc1 | 7.2* | 85 | 85 | 1.4* | 1.6*
N#CC1=C(C2CC2)CC(c2ccccc2)C(C#N)=C1N (stereo unspecified) | 39* | 81 | 71 | 71 | 72
Cc1c(CCOC(=O)C23CC4CC(CC(C)(C4)C2)C3)sc[n+]1Cc1ccccc1 | x | x | x | 2.9* | 5
CCN(CC)S(=O)(=O)c1cc(NC(=O)CCCOc2ccc(C(C)=O)cc2)ccc1C | x | x | x | 51 | 53
CCOc1cc(/C=C2/C(=O)ON=C2C)ccc1OCc1ccc(F)cc1 | x | x | x | 89 | 71
CCOc1cc(Cl)c(NC(=O)CC)cc1OCC | x | x | x | 93 | 104
COc1cc(C(=O)Nc2cccc(-c3nc4cc(C)ccc4o3)c2C)cc(OC)c1OC | 73 | 82 | 84 | 89 | 112
CS(=O)(=O)N1CCN(c2ccc([N+](=O)[O-])c(NCc3ccccc3)c2)CC1 | x | x | x | 85 | 79
O=C1C(Cc2cccc([N+](=O)[O-])c2)SC(=Nc2ccccc2)N1c1ccccc1 (stereo unspecified) | x | x | x | 76 | 70
CCc1nnc2n1N=C(c1ccc(-c3cc(Cl)ccc3Cl)o1)CS2 | 8.5* | 92 | 104 | 1.4* | 1.7*
c1ccc(-c2cc3n(c2)CCc2ccccc2-3)cc1 | 70 | 85 | 91 | 35 | 22
O=C(Nc1ccc2c(c1)CCC2)c1cnn2c1NC(c1ccco1)CC2C(F)(F)F (stereo unspecified) | 30* | 37* | 55 | 75 | 69
CN1c2ccccc2-c2nc3ccccc3n2C1c1ccccn1 (stereo unspecified) | 58 | 99 | 99 | 86 | 87
Nc1[nH]n2c(=O)cc(-c3ccccc3)nc2c1N=Nc1ccccc1 | x | x | x | 3.7* | 8
O=C(CCl)N1N=C(c2ccco2)CC1c1cccs1 (stereo unspecified) | x | x | x | 3.2* | 1.9*
Cc1cccc(Nc2nnc(SCC(=O)NC(=O)Nc3ccc4c(c3)OCCO4)s2)c1 | x | x | x | 0.6* | 0.8*
SMILES | H69AR growth 86K | Lung fibro prol | HUVEC prolif 384 | HCT116 bCat-KO | PTEN del growth
COc1ccc(CCn2c(-c3ccco3)nc3ccccc3c2=O)cc1OC | 39* | 105 | 68 | 24 | 26
C/C(CCc1ccco1)=N/NC(=O)CCC(=O)Nc1ccc(Br)cc1 | x | x | x | 100 | 115
COC(=O)C1CCN(C(=O)COc2cc3sc(C)nc3c3sccc23)CC1 | 35* | 99 | 89 | 81 | 89
CCn1nc(C)c(/C=N/NC(=O)c2ccc3c(c2)c(C)c(C)n3Cc2ccccc2)c1C | x | x | x | 91 | 88
COc1cccc(-n2c(SCC(N)=O)nc3c([nH]c4ccccc43)c2=O)c1 | 23* | 66 | 72 | 17 | 20
Cn1nc([N+](=O)[O-])nc1N1CCOCC1 | x | x | x | 96 | 100
Cn1c(=NC(=O)CCl)sc2ccccc21 | 1.4* | 2.4* | 76 | 5.1* | 5
CCCCCCCCCC(=O)N/N=C/c1ccc(C)s1 | x | x | x | 98 | 102
CC(=O)c1nn(-c2cccc(Br)c2)cc1C(=O)c1ccc(Cl)cc1 | x | x | x | 62 | 75
